Values after ≈ are worked out from the molar mass of the structure shown. Active and inactive are the calls of the source. No cut-off for these calls is given here. Where a SMILES comes first, the peptide text is derived from it. [ ]: non-standard residue; d: D form. The star is where a group is joined. Trt = c1ccc(C(c2ccccc2)(c2ccccc2)*)cc1; Sar = CNCC(=O)O; tBu = CC(C)(C)*
Assays:
[1] = test system: Plasmodium falciparum; test: Anti-plasmodial activity against chloroquine-sensitive Plasmodium falciparum 3D7 infected in erythrocytes after 72 hrs by SYBR green dye based fluorescence assay; assay type: functional, organism-based; settings: 3D7, 72 h
How it was run: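 P. falciparum 3D7 (drug-sensitive) grown in erythrocytes; growth read by SYBR Green fluorescence; EC50 reported as mean ± SD of n = 2.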

[2] = test system: Plasmodium berghei; test: Antiplasmodial activity against Plasmodium berghei NK65 infected in Swiss mouse assessed as reduction in parasitemia at 50 mg/kg, po administered once daily for 3 consecutive days post infection measured on day 5 post infection relative to control; assay type: functional; parameters: scale not given: the % may be the effect or the level left
How it was run: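 Suppressive test in Swiss outbred mice inoculated with P. berghei NK65-infected red blood cells. A single oral dose of 50 mg·kg–1 was given on each of days 2, 3 and 4. Control groups received chloroquine or vehicle. Parasitemia reduction was read on day 5 and followed until day 9.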

[3] = Selectivity index, ratio of IC50 for mouse J774 cells to EC50 for chloroquine-resistant Plasmodium falciparum K1 infected in human erythrocytes; assay type: toxicity, cell-based; settings: read-out: Ratio IC50/EC50
[4] = Permeability of the compound in pH 7.4 phosphate buffered saline at 20 uM after 20 hrs by PAMPA; assay type: ADME; settings: for Papp at 20 h, 20 µM: PAMPA, pH 7.4, read-out: permeability; for permeability: pampa, pH 7.4, 20 h, 20 µM, BLD = below limit of detection
How it was run: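 PAMPA giving experimental permeability Pe (×10–6 cm/s), n = 3. The limit of quantitation in the acceptor compartment was 0.02 or 0.03 μM.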

[5] = n-Octanol/water partition coefficient, log D of compound at pH 7.4 by UV-HPLC analysis
[6] = Selectivity index, ratio of IC50 for human HepG2 cells to EC50 for chloroquine-sensitive Plasmodium falciparum 3D7 infected in erythrocytes; assay type: toxicity, cell-based; settings: read-out: Ratio IC50/EC50
How it was run: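 Selectivity index is HepG2 cytotoxicity IC50 divided by EC50 against drug-sensitive P. falciparum 3D7. Parasite EC50 came from a SYBR Green growth assay, with values as the mean of n = 2.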

[7] = Solubility of the compound in pH 1 0.1M HCl after 2 hrs by UV-HPLC analysis; assay type: physicochemical
How it was run: (§1)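 Solubility was measured in PBS pH 7.4 and at pH 1.0, in μM, n = 2.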

[8] = test system: Plasmodium falciparum; test: Antiplasmodial activity against chloroquine-resistant Plasmodium falciparum K1 infected in human erythrocytes assessed as reduction in [3H]hypoxanthine incorporation pretreated for 24 hrs followed by [3H]hypoxanthine addition and measured after 24 hrs by liquid scintillation counting method; assay type: functional, organism-based
How it was run: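 Chloroquine-resistant P. falciparum K1 in erythrocytes incubated with compound for 24 h; growth read as 3H-hypoxanthine incorporation; EC50 reported as mean ± SD of n = 2.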

[9] = Solubility of the compound in pH 7.4 phosphate buffered saline after 2 hrs by UV-HPLC analysis; assay type: physicochemical; how it was run: as §1
[10] = test system: Plasmodium berghei; test: Antiplasmodial activity against Plasmodium berghei NK65 infected in Swiss mouse assessed as reduction in parasitemia at 50 mg/kg, po administered once daily for 3 consecutive days post infection measured on day 9 post infection; assay type: functional, organism-based
How it was run: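 Four-day suppressive test: Swiss outbred mice inoculated with P. berghei NK65-infected red blood cells, then given a single oral 50 mg/kg dose on each of days 2, 3 and 4. Chloroquine-treated and vehicle-treated groups served as controls. Parasitemia was measured on day 5 and followed to day 9.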

[11] = test system: Plasmodium falciparum; test: Plasmodicidal activity against Plasmodium falciparum 3D7A infected in CFDA-SE-labelled erythrocytes assessed as parasite killing at 10 times EC50 treated for 24 to 48 hrs following media refreshment for every 24 hrs by FACS analysis; assay type: functional, organism-based
How it was run: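 Viability was judged by the ability of drug-treated parasites to make new invasions of prestained human RBCs. New invasions were quantified by double-colorimetric FACS. Drug treatment used two time points to separate rapidly parasiticidal from moderate or slow acting agents.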

[12] = test system: Plasmodium berghei; test: Antiplasmodial activity against exoerythrocytic-stage of Plasmodium berghei ANKA infected in human HepG2 cells expressing CD81 pretreated with cells for 18 hrs followed by parasite infection and measured after 48 hrs by brightglo-luminescence assay; assay type: functional, organism-based
[13] = Plasma concentration in Swiss albino mouse at 50 mg/kg, po after 0.5 to 12 hrs by LC-MS/MS analysis; assay type: ADME, organism-based; settings: in vivo
How it was run: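 Male Swiss Albino mice received a solution formulation of the compound as one oral dose of 50 mg/kg. Blood was sampled at 0.25, 0.5, 1, 2, 4, 6, 8, 12 and 24 h, and plasma levels were measured (LLOQ 5.16 ng/mL). Values are means, n = 3.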

Row | Compound | EC50 [1] [nM] | Activity [2] [%] | selectivity ratio [3] | Papp at 20 h, 20 µM [4] [×10⁻⁶ cm/s] | logD [5] | selectivity ratio [6] | solubility at 2 h [7] [µM] | EC50 [8] [nM] | EC90 [8] [nM] | solubility at 2 h [9] [µM] | Activity [10] | Activity [11] | EC50 [12] [nM] | Cp [13] [ng/mL] | permeability [4]
1 | CN1CC(=O)N[C@@H](CSC(c2ccccc2)(c2ccccc2)c2ccccc2)C(=O)N(C)CC(=O)N[C@@H](CSC(c2ccccc2)(c2ccccc2)c2ccccc2)C(=O)N(C)CC(=O)N[C@@H](CCC(=O)O)C1=O (cyclo(C(Trt)[Sar]C(Trt)[Sar]E[Sar])) | 12 | 66 | 500000 | 0.2 | 3.9 | > 20000 | 28.3 (≈ 29.3 µg/mL) | 0.2 | 4 | 437 (≈ 451 µg/mL) | Active | – | – | – | –
2 | CN1CC(=O)N[C@@H](CSC(c2ccccc2)(c2ccccc2)c2ccccc2)C(=O)N[C@@H](Cc2ccccc2)C(=O)N[C@@H](COC(C)(C)C)C(=O)N(C)CC(=O)N[C@@H](CSC(c2ccccc2)(c2ccccc2)c2ccccc2)C1=O (cyclo(C(Trt)FS(tBu)[Sar]C(Trt)[Sar])) | 1.8 | – | > 11000 | 0.2 | 8 | > 140000 | 5.32 (≈ 5.98 µg/mL) | 9 | 59 | 0.71 (≈ 0.798 µg/mL) | – | inactive | 335 | – | –
3 | C[C@@H](OC(C)(C)C)[C@@H]1NC(=O)CN(C)C(=O)[C@H](CSC(c2ccccc2)(c2ccccc2)c2ccccc2)NC(=O)CN(C)C(=O)[C@H](CSC(c2ccccc2)(c2ccccc2)c2ccccc2)NC(=O)CN(C)C1=O (cyclo(C(Trt)[Sar]C(Trt)[Sar]T(tBu)[Sar])) | 1 | – | > 2.5e+06 | 0.2 | 3.7 | > 250000 | 0.38 (≈ 0.403 µg/mL) | 0.04 | 1 | 0.55 (≈ 0.584 µg/mL) | – | inactive | 18 | – | –
4 | CCc1nc(N)nc(N)c1-c1ccc(Cl)cc1 [PYRIMETHAMINE] | 35 | – | – | – | – | – | – | – | – | – | – | inactive | – | – | –
5 | C[C@@H](OC(C)(C)C)[C@@H]1NC(=O)CN(C)C(=O)[C@H](CSC(c2ccccc2)(c2ccccc2)c2ccccc2)NC(=O)CNC(=O)[C@H](CSC(c2ccccc2)(c2ccccc2)c2ccccc2)NC(=O)CN(C)C1=O (cyclo(C(Trt)GC(Trt)[Sar]T(tBu)[Sar])) | 0.25 | 71 | – | 1 | 6 | > 1e+06 | 3.46 (≈ 3.62 µg/mL) | 0.008 | 1 | 0.38 (≈ 0.398 µg/mL) | Active | – | – | > 9 | –
6 | CN1CC(=O)N[C@@H](CSC(c2ccccc2)(c2ccccc2)c2ccccc2)C(=O)NCC(=O)N[C@@H](CSC(c2ccccc2)(c2ccccc2)c2ccccc2)C(=O)NCC(=O)N[C@@H](CCC(=O)O)C1=O (cyclo(C(Trt)GC(Trt)GE[Sar])) | 5400 | – | – | – | 3.1 | > 46 | – | – | – | – | – | – | – | – | Bld
7 | C[C@H]1[C@H](OC(=O)CCC(=O)O)O[C@@H]2O[C@@]3(C)CC[C@H]4[C@H](C)CC[C@@H]1[C@@]24OO3 [ARTESUNATE] | 5 | – | – | – | – | – | – | 3 | – | – | – | – | – | – | –
8 | CN1CC(=O)N[C@@H](CSC(c2ccccc2)(c2ccccc2)c2ccccc2)C(=O)N(C)CC(=O)N[C@@H](CSC(c2ccccc2)(c2ccccc2)c2ccccc2)C(=O)N(C)CC(=O)N[C@@H](COC(C)(C)C)C1=O (cyclo(C(Trt)[Sar]C(Trt)[Sar]S(tBu)[Sar])) | 1.4 | – | > 770000 | 0.3 | 6.3 | > 180000 | 0.74 (≈ 0.775 µg/mL) | 0.13 | 4 | 0.18 (≈ 0.189 µg/mL) | – | – | – | – | –
9 | CN1CC(=O)N[C@@H](CSC(c2ccccc2)(c2ccccc2)c2ccccc2)C(=O)NCC(=O)N[C@@H](CSC(c2ccccc2)(c2ccccc2)c2ccccc2)C(=O)N(C)CC(=O)N[C@@H](CCC(=O)O)C1=O (cyclo(C(Trt)GC(Trt)[Sar]E[Sar])) | 210 | – | – | – | – | – | – | – | – | – | – | – | – | – | Bld
10 | CN1CC(=O)N[C@@H](CSC(c2ccccc2)(c2ccccc2)c2ccccc2)C(=O)N[C@@H](CSC(c2ccccc2)(c2ccccc2)c2ccccc2)C(=O)N(C)CC(=O)N[C@@H](COC(C)(C)C)C1=O (cyclo(C(Trt)C(Trt)[Sar]S(tBu)[Sar])) | – | – | – | 2 | 7.7 | – | 0.21 (≈ 0.205 µg/mL) | – | – | 0.12 (≈ 0.117 µg/mL) | – | – | – | – | –
11 | CCN(CC)CCCC(C)Nc1ccnc2cc(Cl)ccc12 (stereo not given) [CHLOROQUINE] | – | – | – | – | – | – | – | 470 | – | – | – | – | – | – | –
12 | O=C1C(O)=C([C@H]2CC[C@H](c3ccc(Cl)cc3)CC2)C(=O)c2ccccc21 [ATOVAQUONE] | – | – | – | – | – | – | – | – | – | – | – | inactive | 2.8 | – | –
13 | C[C@@H]1CC[C@H]2[C@@H](C)C(=O)O[C@@H]3O[C@@]4(C)CC[C@@H]1[C@]32OO4 [ARTEMISININ] | – | – | – | – | – | – | – | 20 | – | – | – | – | – | – | –
14 | C[C@@H](OC(C)(C)C)[C@@H]1NC(=O)CNC(=O)[C@H](CSC(c2ccccc2)(c2ccccc2)c2ccccc2)NC(=O)CNC(=O)[C@H](CSC(c2ccccc2)(c2ccccc2)c2ccccc2)NC(=O)CN(C)C1=O (cyclo(C(Trt)GC(Trt)GT(tBu)[Sar])) | 3.8 | – | > 12500 | 0.6 | 5.8 | > 66000 | 1.17 (≈ 1.21 µg/mL) | 8 | 39 | 0.94 (≈ 0.971 µg/mL) | – | – | – | – | –

From ChEMBL document CHEMBL4382296, “Synthesis, Profiling, and in Vivo Evaluation of Cyclopeptides Containing N-Methyl Amino Acids as Antiplasmodial Agents” (ACS Med Chem Lett, 2019)
